{
  "source": "the RNAGym collection of RNA variant scans (doi:10.1038/s41586-018-0170-7)",
  "parents": {"B1": {"name": "tRNA (parent)", "chain": "GUUCCGUUGGCGUAAUGGUAACGCGUCUCCCUCCUAAGGAGAAGACUGCGGGUUCGAGUCCCGUACGGAACG"}},
  "data": [
    {"variants_of": "B1", "assay": "yeast fitness, log relative to wild type (ln ratio); higher = fitter; tRNA-Arg(CCU), competitive growth, 37 C, 1 M NaCl", "method_in_brief": "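Fitness is the natural log of each genotype's generations divided by the wild type's. Generations were derived as OD-scaled log2 output/input frequency from 125 bp paired-end Illumina counts, weighting replicates by inverse variance. Pools of the tRNA-Arg(CCU) variant library, on a HIS3 centromeric plasmid in BY4742 lacking the chromosomal gene, grew ~6.5 generations (~26.5 h) in SC-HIS 1M NaCl at 37 °C after 4 generations in SC-HIS at 30 °C.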", "values": [
      {"variant": "G1A G6U A43C C46U A69G A70G C71U", "yeast fitness (ln)": -0.321},
      {"variant": "G1A G6A C66A A70G C71U", "yeast fitness (ln)": -0.267},
      {"variant": "G1A G6U A43C C46U C66U A69G C71U", "yeast fitness (ln)": -0.43},
      {"variant": "G1A G6A C27U C46U A70G C71U", "yeast fitness (ln)": -0.366},
      {"variant": "G1A G6U C27U C46U A70U C71U", "yeast fitness (ln)": -0.278},
      {"variant": "G1A G6A C27U A43C C66U A69G A70U C71U", "yeast fitness (ln)": -0.628},
      {"variant": "G1A G6A C46U C66A A70U", "yeast fitness (ln)": -0.134},
      {"variant": "G1A G6U A43C C46U A69G A70G", "yeast fitness (ln)": -0.281},
      {"variant": "G1A G6U A43C C46U A69G A70U", "yeast fitness (ln)": -0.272},
      {"variant": "G1A G6A C27U C46U A69G A70G C71U", "yeast fitness (ln)": -0.316},
      {"variant": "G1A G6U A43C C46U C66A A69G C71U", "yeast fitness (ln)": -0.198},
      {"variant": "G1A G6A C46U C66A A70U C71U", "yeast fitness (ln)": -0.15},
      {"variant": "G1A G6A C66U C71U", "yeast fitness (ln)": -0.0242},
      {"variant": "G1A G6U C27U A43C C46U C66A A69G C71U", "yeast fitness (ln)": -0.671},
      {"variant": "G1A G6U C27U C46U C66U A69G C71U", "yeast fitness (ln)": -0.595},
      {"variant": "G1A G6U C27U C46U A69G A70G C71U", "yeast fitness (ln)": -0.335},
      {"variant": "G1A G6A C27U A43C C46U C66U A70U C71U", "yeast fitness (ln)": -0.413},
      {"variant": "G1A G6U C27U C46U C66A A70U C71U", "yeast fitness (ln)": -0.415},
      {"variant": "G1A G6U C27U A70G C71U", "yeast fitness (ln)": -0.352},
      {"variant": "G1A G6A C27U A43C C46U A70G C71U", "yeast fitness (ln)": -0.315},
      {"variant": "G1A G6U C27U A43C A69G A70G C71U", "yeast fitness (ln)": -0.34},
      {"variant": "G1A G6U C27U A43C C66U", "yeast fitness (ln)": -0.362},
      {"variant": "G1A G6A C46U C66A A70G C71U", "yeast fitness (ln)": -0.128},
      {"variant": "G1A G6U A43C C46U C71U", "yeast fitness (ln)": -0.174},
      {"variant": "G1A G6A C27U C66U C71U", "yeast fitness (ln)": -0.0761},
      {"variant": "G1A G6U C27U A70G", "yeast fitness (ln)": -0.277},
      {"variant": "G1A G6U C27U A70U", "yeast fitness (ln)": -0.232},
      {"variant": "G1A G6A C27U A69G A70G C71U", "yeast fitness (ln)": -0.344},
      {"variant": "G1A G6A C66U A69G", "yeast fitness (ln)": -0.346},
      {"variant": "G1A G6A C27U A43C C46U C66U A69G C71U", "yeast fitness (ln)": -0.499},
      {"variant": "G1A G6U C27U A69G A70G C71U", "yeast fitness (ln)": -0.376},
      {"variant": "G1A G6U C46U A70G C71U", "yeast fitness (ln)": -0.227},
      {"variant": "G1A G6U A43C C66A A69G C71U", "yeast fitness (ln)": -0.863},
      {"variant": "G1A G6A C46U C66U", "yeast fitness (ln)": -0.072},
      {"variant": "G1A G6U A43C C66A A70G C71U", "yeast fitness (ln)": -0.517},
      {"variant": "G1A G6U C27U C46U C66U A70G", "yeast fitness (ln)": -0.234},
      {"variant": "G1A G6U C27U C46U C66U A70U", "yeast fitness (ln)": -0.29},
      {"variant": "G1A G6U C27U A43C C46U C66A A70U", "yeast fitness (ln)": -0.359},
      {"variant": "G1A G6U C27U A43C C46U C66A A70G", "yeast fitness (ln)": -0.319},
      {"variant": "G1A G6U C27U C46U A69G C71U", "yeast fitness (ln)": -0.291},
      {"variant": "G1A G6U C27U A43C C46U C66A C71U", "yeast fitness (ln)": -0.138},
      {"variant": "G1A G6A C27U A43C C46U C71U", "yeast fitness (ln)": -0.247},
      {"variant": "G1A G6A C27U C46U A69G A70U C71U", "yeast fitness (ln)": -0.36},
      {"variant": "G1A G6A C27U A43C C71U", "yeast fitness (ln)": -0.213},
      {"variant": "G1A G6A C46U C66U A69G A70U C71U", "yeast fitness (ln)": -0.363},
      {"variant": "G1A G6U A69G A70G C71U", "yeast fitness (ln)": -0.247},
      {"variant": "G1A G6U C27U A43C A70G C71U", "yeast fitness (ln)": -0.426},
      {"variant": "G1A G6U C27U C46U C71U", "yeast fitness (ln)": -0.239},
      {"variant": "G1A G6A C27U A70G C71U", "yeast fitness (ln)": -0.332},
      {"variant": "G1A G6A C46U A70G C71U", "yeast fitness (ln)": -0.208},
      {"variant": "G1A G6U C27U A43C C66U A70G", "yeast fitness (ln)": -0.609},
      {"variant": "G1A G6U C27U A43C C66U A70U", "yeast fitness (ln)": -0.381},
      {"variant": "G1A G6A C27U A43C C66U A69G A70G", "yeast fitness (ln)": -0.383},
      {"variant": "G1A G6A C46U C66U A70U C71U", "yeast fitness (ln)": -0.0831},
      {"variant": "G1A G6U C27U A43C C66U C71U", "yeast fitness (ln)": -0.403},
      {"variant": "G1A G6U C27U C66A", "yeast fitness (ln)": -0.254},
      {"variant": "G1A G6U C27U C66U", "yeast fitness (ln)": -0.29},
      {"variant": "G1A G6U C27U A43C C46U C66U A69G C71U", "yeast fitness (ln)": -0.423},
      {"variant": "G1A G6U C27U A43C C46U A70U C71U", "yeast fitness (ln)": -0.318},
      {"variant": "G1A G6A C66U A69G A70U C71U", "yeast fitness (ln)": -0.266},
      {"variant": "G1A G6U C27U C66U A69G A70U", "yeast fitness (ln)": -0.368},
      {"variant": "G1A G6U C27U C66U A69G A70G", "yeast fitness (ln)": -0.47},
      {"variant": "G1A G6U C27U A43C C46U C66A A69G A70U C71U", "yeast fitness (ln)": -0.426},
      {"variant": "G1A G6U C27U A43C C66U A70U C71U", "yeast fitness (ln)": -0.391},
      {"variant": "G1A G6U A43C A70U C71U", "yeast fitness (ln)": -0.303},
      {"variant": "G1A G6U A70G C71U", "yeast fitness (ln)": -0.148},
      {"variant": "G1A G6U A43C C46U C66A C71U", "yeast fitness (ln)": -0.0191},
      {"variant": "G1A G6A C27U A43C C46U A70U", "yeast fitness (ln)": -0.201},
      {"variant": "G1A G6U A43C A70G", "yeast fitness (ln)": -0.21},
      {"variant": "G1A G6U A43C A70U", "yeast fitness (ln)": -0.247},
      {"variant": "G1A G6U C27U C46U A70U", "yeast fitness (ln)": -0.274},
      {"variant": "G1A G6U C27U C46U A70G", "yeast fitness (ln)": -0.191},
      {"variant": "G1A G6U C27U A43C C46U C66U A70G", "yeast fitness (ln)": -0.387},
      {"variant": "G1A G6U C27U A43C C46U C66U A70U", "yeast fitness (ln)": -0.368},
      {"variant": "G1A G6A C66U A70U", "yeast fitness (ln)": -0.0527},
      {"variant": "G1A G6A C66U A70G", "yeast fitness (ln)": -0.184},
      {"variant": "G1A G6U C27U C46U C66A A69G C71U", "yeast fitness (ln)": -0.187},
      {"variant": "G1A G6U C27U A43C C66U A69G C71U", "yeast fitness (ln)": -0.258},
      {"variant": "G1A G6U C27U C66U A70U", "yeast fitness (ln)": -0.274},
      {"variant": "G1A G6U C27U C66U A70G", "yeast fitness (ln)": -0.391},
      {"variant": "G1A G6U A43C C66U A69G A70G C71U", "yeast fitness (ln)": -0.371},
      {"variant": "G1A G6U A43C C66A C71U", "yeast fitness (ln)": -0.0965},
      {"variant": "G1A G6U C27U C66A A69G A70U C71U", "yeast fitness (ln)": -0.223}
    ]}
  ]
}
